# Only some compounds are listed: those with a hit (about 3.8% of all), similar ones and a draw of the others.
# KCNK3 block: human KCNK3 channel inhibition, primary screen; 0.84% of 340,000 active; CHO-KCNK3 thallium flux, FluxOR fluorescence; hits give low values; O14649; B-score at 10 µM;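 active means B-score under library mean minus 4 SD, starting fluorescence ratio at most library mean plus 5 SD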;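 further: more negative B-score means stronger inhibition of thallium flux through KCNK3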
# Kir21 inh: Kir2.1 (mouse) channel inhibition. B-score at 10 µM. P35561. HEK293-Kir2.1, FluxOR thallium flux fluorescence; hits give low values. 0.85% of 310,000 active;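 active means fluorescence ratio B-score at or below minus 3 SD of library scores, with starting-brightness B-score within 2 SD, cut at about -4.2 in these data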;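 further: channel flux triggered by added potassium and thallium sulfate stimulus; B-score of peak minus minimum fluorescence over baseline after thallium stimulus; more negative B-score means stronger Kir2.1 block with less thallium influx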
# KCNQ1 block: human KCNQ1 channel inhibition. P51787. CHO-K1 KCNQ1, FluxOR thallium flux fluorescence; hits give high values. B-score at 10 µM. 1.3% of 310,000 active. AID 2642;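 active means compounds whose thallium flux B-score, printed positive for inhibition, exceeds three library SD while starting fluorescence stays within three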;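 further: channel opened by potassium depolarization with thallium stimulus after 20 min compound exposure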
# Target sequence (P51787 whole entry, looked up): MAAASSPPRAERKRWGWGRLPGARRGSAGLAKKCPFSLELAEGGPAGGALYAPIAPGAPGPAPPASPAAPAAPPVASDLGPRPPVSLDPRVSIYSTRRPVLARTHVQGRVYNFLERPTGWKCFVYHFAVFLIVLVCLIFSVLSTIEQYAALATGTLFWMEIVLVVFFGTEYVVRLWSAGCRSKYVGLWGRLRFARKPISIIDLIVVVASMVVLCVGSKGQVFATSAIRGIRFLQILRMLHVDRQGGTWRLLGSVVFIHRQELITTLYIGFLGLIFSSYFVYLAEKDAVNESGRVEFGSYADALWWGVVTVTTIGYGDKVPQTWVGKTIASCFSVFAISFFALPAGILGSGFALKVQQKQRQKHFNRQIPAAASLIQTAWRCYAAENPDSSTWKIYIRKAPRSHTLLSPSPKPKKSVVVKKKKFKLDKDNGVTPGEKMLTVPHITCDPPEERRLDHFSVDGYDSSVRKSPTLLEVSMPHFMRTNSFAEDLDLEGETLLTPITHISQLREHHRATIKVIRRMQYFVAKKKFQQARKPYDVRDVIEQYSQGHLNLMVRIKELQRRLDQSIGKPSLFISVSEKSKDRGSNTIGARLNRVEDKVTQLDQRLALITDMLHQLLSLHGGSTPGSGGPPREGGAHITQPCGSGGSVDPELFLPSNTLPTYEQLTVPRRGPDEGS
# hERG protect: shields human hERG channel from block by proarrhythmic agents; Q12809; 0.51% of 310,000 active; CHO-hERG, FluxOR thallium flux, dofetilide IC70 present; activation (rescue from dofetilide block), less the hit threshold, % at 10 µM;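 active means activation above the mean of controls blocked by dofetilide plus 5 SD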;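 further: thallium influx through hERG after potassium depolarization seen as dye fluorescence rise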
# KCNK9 inh-1: blocks the human KCNK9 two-pore domain potassium channel; 1.2% of 310,000 active; Q9NPC2; HEK293 KCNK9, FluxOR thallium flux fluorescence; hits give low values; AID 488922; B-score at 10 µM;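 active means ratio B-score over 3 SD below the library mean, with starting fluorescence within 5 SD of its mean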;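 further: negative B-score means less thallium flux so channel inhibition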
# KCNQ1 act: potentiators or activators of human KCNQ1 potassium channel; 0.35% of 310,000 active; P51787; CHO-K1 KCNQ1, thallium flux FluxOR fluorescence; hits give high values; B-score at 10 µM;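 active means fluorescence ratio B-score, a plate-corrected score, at least three library SD, with initial intensity B-score within 5 SD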
#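 Test system: CHO-K1 cells stably expressing KCNQ1 / Medium: assay buffer / Also added: depolarizing K+/Tl+ stimulus, K2SO4 and Tl2SO4 each 12.5 mM in 5x stock / Incubation: 90 min dye loading and 20 min compound exposure, both at room temperature / Signal: thallium influx via FluxOR fluorescence, kinetic imaging / Evaluation: B score of baseline-normalized fluorescence ratio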
# hERG inh: counter-screen for Kir2.1 inhibitors: effect on human hERG; shares compounds with Kir21 inh; hERG-expressing cells, thallium flux; inhibition, % at 10 µM; 20% of 320 active;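 further: host cells are CHO cells stably expressing hERG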
# KCNK9 inh-2: human KCNK9 off-target activity of Kir2.1 blockers; inhibition, % at 10 µM; shares compounds with Kir21 inh; KCNK9-expressing cells, ion flux inhibition; 5% of 320 active
# Kir2-1 patch inh: blocks mouse Kir2.1 current in automated electrophysiology; shares compounds with Kir21 inh; Kir2.1 cells, automated patch-clamp current inhibition; inhibition, % at 25 µM; 71% of 320 active; AID 463252
# The depositor's hits bear a star; i = inactive; · = no result shown. Unless noted, how the calls were made is not given here.
SMILES,KCNK3 block,Kir21 inh,KCNQ1 block,hERG protect,KCNK9 inh-1,KCNQ1 act,hERG inh,KCNK9 inh-2,Kir2-1 patch inh
CC(C)Oc1ccccc1OCCCOc1cccc2cccnc12,i,-6.56*,i,-20.4,i,i,·,·,·
CCOP(=O)(OCC)c1nc(-c2cccc3ccccc23)oc1N1CCOCC1,i,-2,i,-14.3,i,i,·,·,·
CCOc1ccc(CN2CCC(Cc3ccccc3)CC2)cc1,i,-5.79*,i,-9.1,i,i,68.0%*,i,49.3%*
Cc1ccc(-c2ncns2)cc1,i,-0.58,i,-7.9,i,i,·,·,·
COc1ccc(C(=O)NC(=S)N(C)C2CCCCC2)cc1Br,i,0.72,i,6.2*,i,i,·,·,·
COCn1c(-c2ccc(OC)cc2)nc2ccccc21,i,0.04,i,-2.7,i,i,·,·,·
CN(CC(=O)Nc1ccc(F)cc1)C(=O)c1ccc(OCc2ccccc2)cc1,i,·,·,·,·,·,·,·,·
COc1ccc(CNCc2cccc(Oc3ccccc3)c2)cc1,i,-13.5*,i,-12.7,i,i,i,i,85.1%*
O=C(NC1CCCC1)C(=O)N(Cc1cccnc1)C(C(=O)NC1CCCC1)c1ccco1 (stereo not drawn),i,0,i,1.0,i,i,·,·,·
COc1ccc(-c2cc(C)no2)cc1S(=O)(=O)N1CCN(c2ccccc2F)CC1,i,1.67,i,-10.9,i,i,·,·,·
COc1ccccc1C(=O)Nc1ccccc1N1CCCCC1,i,-1.27,i,-14.2,i,i,·,·,·
O=c1c(Cc2ccc(Cl)cc2Cl)c(O)ccn1Cc1ccncc1,i,0.54,i,-3.7,i,i,·,·,·
Fc1ccc2nc(Nc3nc4c(F)cc(F)cc4s3)sc2c1,i,1.16,i,5.0*,i,i,·,·,·
Cc1cccc(NC(=O)CCN2CCC(C)CC2)c1,i,-0.45,i,-3.9,i,i,·,·,·
COC(=O)c1sccc1NC(=O)Nc1ccc(OC)cc1,i,0,i,-6.0,i,i,·,·,·
CC(=O)c1ccccc1NC(=O)COC(=O)C1=NN(c2ccccc2)C(=O)CC1,i,·,·,·,·,·,·,·,·
O=S(=O)(NCc1csc(-c2cccs2)n1)c1ccc(Cl)cc1,i,-10.6*,i,-12.1,i,i,i,i,22.3%*
O=C(c1ccc(Cl)cc1)c1cccc(O)c1,i,·,·,·,·,·,·,·,·
CCN(Cc1ccccc1)Cc1nnnn1Cc1ccccc1,i,-6.87*,i,-11.9,i,i,·,·,·
CN(C)CCOCCOc1ccc(Cl)cc1C(C)(C)C,i,-6.05*,i,-5.8,i,i,47.0%*,i,36.9%*
CC(C)(C)OC(=O)NCCCCCNC(=O)c1[nH]cnc1C(=O)N[C@@H](Cc1ccccc1)C(=O)OCc1ccccc1,i,1.77,9*,-10.8,i,i,·,·,·
CC(=O)N(Cc1cccs1)Cc1cc2cc(C)c(C)cc2nc1Cl,i,-0.26,i,-11.2,i,i,·,·,·
CCc1ccc(Nc2n[n+](-c3ccccc3)c(/C=C/c3ccccc3)s2)cc1,·,-7.65*,12*,-35.2,i,i,68.0%*,i,i
COC(=O)C1=C(C)N(Cc2ccccc2)C(=NCCc2ccccn2)N[C@H]1c1cccc(F)c1,i,-6.72*,i,-8.5,i,i,i,i,3.0%*
CNC(=O)c1sccc1SCc1c(Cl)cccc1Cl,i,-9.44*,i,-8.2,i,i,i,i,43.0%*
SMILES,KCNK3 block,Kir21 inh,KCNQ1 block,hERG protect,KCNK9 inh-1,KCNQ1 act,hERG inh,KCNK9 inh-2,Kir2-1 patch inh
Cc1ccc(NC(=O)C2=C(c3ccccc3)S(=O)(=O)CCS2(=O)=O)cc1,i,-5.66*,i,-7.4,i,i,·,·,·
CCN(CC(=O)Nc1c(F)cccc1F)C(=O)Cc1ccc2c(c1)OCCO2,i,·,·,·,·,·,·,·,·
CNC(=O)c1cc(S(=O)(=O)Nc2ccc3c(c2)OCO3)ccc1C,i,-0.01,i,-2.1,i,i,·,·,·
Cc1ccc(S(=O)(=O)NCC(=O)N2CCOCCOCCOCC2)cc1,i,0.34,i,-3.0,i,i,·,·,·
COc1ccc(CNCC(O)(c2ccccc2)c2ccccc2)cc1,i,-6.15*,i,-11.9,i,i,46.0%*,i,i
COc1ccc(C(=O)CN2Cc3ccccc3C2=N)cc1,i,-10.7*,i,-3.4,i,i,65.0%*,i,i
CC(=O)c1ccccc1OC(=O)c1ccc(-c2ccccc2)cc1,i,-2.61,i,-3.1,-6.69*,i,·,·,·
O=C(NCc1ccncc1)c1cc(-c2ccc(Cl)cc2)oc1C(F)(F)F,i,-0.05,i,-8.8,i,i,·,·,·
C=CCNCCCOc1ccc(C(C)(C)c2ccccc2)cc1,i,-8.56*,i,-10.9,i,i,·,·,·
CN(C)c1ccc(/C=C2\CCC/C(=C\c3ccccc3)C2=O)cc1,i,-1.12,i,-8.9,i,i,·,·,·
O=S(=O)(Nc1ccccc1N1CCOCC1)c1ccc(F)c(Cl)c1,i,-12.3*,i,-3.4,i,i,i,i,2.6%*
C=CCNCCCCOc1c(Cl)cc(C)cc1Br,i,-9.35*,i,-13.9,i,i,i,i,47.9%*
N#Cc1cccc(NCC(=O)Nc2ccc3c(c2)OCCO3)c1,i,-1.88,i,-12.3,i,i,·,·,·
Cc1ccc(O)c(CNCCNCc2cc(C)ccc2O)c1,i,-6.13*,i,-3.5,i,i,i,i,51.1%*
CC(C)(O)C#Cc1ccc(CN2CCC(n3nccc3NC(=O)C3CC3)CC2)cc1,i,-0.68,i,-5.3,i,i,·,·,·
CCOc1cc(/C=N/NC(=O)COc2ccc(Cl)cc2)ccc1OS(=O)(=O)c1ccccc1,i,-0.53,i,-15.9,i,i,·,·,·
CC(C)n1cc(CN2CCC(n3nccc3NC(=O)C3CCCC3)CC2)cn1,i,-0.41,i,-10.3,i,i,·,·,·

# Bioassay records (PubChem)
